Results as given in ChEMBL document CHEMBL4689842, “EUbOPEN Chemogenomics Library wave 1” (2021).

Tested on: U2OS
Assay: Multiplex assay against U2OS
Type: toxicity, cell-based
Conditions: human
Outline: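 Values for tubulin, mitochondrial-mass and membrane-permeability phenotypes are per cents of cells with healthy nuclei. These cells were identified by CellPathfinder machine-learning gating of live cells that had been stained at seeding with Hoechst33342, BioTracker Green Microtubule Cytoskeleton Dye, MitoTracker Red and Annexin V Alexa Fluor 680 and imaged on a CQ1 microscope at 37°C and 5% CO2 after compound addition. The gating first set Hoechst high-intensity objects apart from normal cells, then split normal cells into healthy, pyknosed or fragmented nuclei, and pyknosed cells into mitotic or apoptotic.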

[1] = 12 h, 1 µM, compound concentration 1 uM, replicate 1
[2] = 12 h, 1 µM, compound concentration 1 uM, replicate 2
[3] = 12 h, 10 µM, compound concentration 10 uM, replicate 1
[4] = 12 h, 10 µM, compound concentration 10 uM, replicate 2
[5] = 24 h, 1 µM, compound concentration 1 uM, replicate 1
[6] = 24 h, 1 µM, compound concentration 1 uM, replicate 2
[7] = 24 h, 10 µM, compound concentration 10 uM, replicate 1
[8] = 24 h, 10 µM, compound concentration 10 uM, replicate 2
[9] = 48 h, 1 µM, compound concentration 1 uM, replicate 1
[10] = 48 h, 1 µM, compound concentration 1 uM, replicate 2
[11] = 48 h, 10 µM, compound concentration 10 uM, replicate 1
[12] = 48 h, 10 µM, compound concentration 10 uM, replicate 2

CC(C)(O)CNc1ncc(-c2ccnc(Nc3ccnc(Cl)c3)n2)c(CC2CC2)n1
Population Apoptotic (%) [1]: 44%
Population Fragmented Nuclei (%) [1]: 9%
Population Healthy Nuclei (%) [1]: 71%
Population Hoechst High Intensity Objects (%) [1]: 3%
Population Membrane Permeable-Phenotype (%) [1]: 8%
Population Mitochondria Different-Phenotype (%) [1]: 24%
Population Mitotic Cells (%) [1]: 55%
Population Normal (%) [1]: 96%
Population Pyknosed Nuclei (%) [1]: 18%
Population Tubulin-Different-Phenotype (%) [1]: 19%
Total Cell Count [1]: 182
Population Apoptotic (%) [2]: 9%
Population Healthy Nuclei (%) [2]: 78%
Population Hoechst High Intensity Objects (%) [2]: 5%
Population Membrane Permeable-Phenotype (%) [2]: 5%
Population Mitochondria Different-Phenotype (%) [2]: 17%
Population Mitotic Cells (%) [2]: 90%
Population Normal (%) [2]: 94%
Population Pyknosed Nuclei (%) [2]: 12%
Population Tubulin-Different-Phenotype (%) [2]: 14%
Total Cell Count [2]: 97
Population Apoptotic (%) [3]: 50%
Population Fragmented Nuclei (%) [3]: 18%
Population Healthy Nuclei (%) [3]: 42%
Population Hoechst High Intensity Objects (%) [3]: 14%
Population Membrane Permeable-Phenotype (%) [3]: 24%
Population Mitochondria Different-Phenotype (%) [3]: 90%
Population Mitotic Cells (%) [3]: 50%
Population Normal (%) [3]: 85%
Population Pyknosed Nuclei (%) [3]: 38%
Population Tubulin-Different-Phenotype (%) [3]: 100%
Total Cell Count [3]: 202
Population Apoptotic (%) [4]: 15%
Population Fragmented Nuclei (%) [4]: 10%
Population Healthy Nuclei (%) [4]: 64%
Population Hoechst High Intensity Objects (%) [4]: 7%
Population Membrane Permeable-Phenotype (%) [4]: 28%
Population Mitochondria Different-Phenotype (%) [4]: 96%
Population Mitotic Cells (%) [4]: 84%
Population Normal (%) [4]: 92%
Population Pyknosed Nuclei (%) [4]: 26%
Total Cell Count [4]: 93
Population Apoptotic (%) [5]: 35%
Population Fragmented Nuclei (%) [5]: 6%
Population Healthy Nuclei (%) [5]: 75%
Population Hoechst High Intensity Objects (%) [5]: 3%
Population Membrane Permeable-Phenotype (%) [5]: 5%
Population Mitochondria Different-Phenotype (%) [5]: 22%
Population Mitotic Cells (%) [5]: 64%
Population Normal (%) [5]: 96%
Population Pyknosed Nuclei (%) [5]: 18%
Population Tubulin-Different-Phenotype (%) [5]: 10%
Total Cell Count [5]: 196
Population Apoptotic (%) [6]: 20%
Population Fragmented Nuclei (%) [6]: 11%
Population Healthy Nuclei (%) [6]: 74%
Population Hoechst High Intensity Objects (%) [6]: 4%
Population Membrane Permeable-Phenotype (%) [6]: 10%
Population Mitochondria Different-Phenotype (%) [6]: 20%
Population Mitotic Cells (%) [6]: 80%
Population Normal (%) [6]: 95%
Population Pyknosed Nuclei (%) [6]: 15%
Population Tubulin-Different-Phenotype (%) [6]: 16%
Total Cell Count [6]: 136
Population Apoptotic (%) [7]: 52%
Population Fragmented Nuclei (%) [7]: 26%
Population Healthy Nuclei (%) [7]: 22%
Population Hoechst High Intensity Objects (%) [7]: 12%
Population Membrane Permeable-Phenotype (%) [7]: 47%
Population Mitochondria Different-Phenotype (%) [7]: 100%
Population Mitotic Cells (%) [7]: 47%
Population Normal (%) [7]: 87%
Population Pyknosed Nuclei (%) [7]: 51%
Population Tubulin-Different-Phenotype (%) [7]: 100%
Total Cell Count [7]: 240
Population Apoptotic (%) [8]: 47%
Population Fragmented Nuclei (%) [8]: 14%
Population Healthy Nuclei (%) [8]: 40%
Population Hoechst High Intensity Objects (%) [8]: 14%
Population Mitochondria Different-Phenotype (%) [8]: 89%
Population Mitotic Cells (%) [8]: 52%
Population Normal (%) [8]: 85%
Population Pyknosed Nuclei (%) [8]: 44%
Total Cell Count [8]: 105
Population Apoptotic (%) [9]: 45%
Population Fragmented Nuclei (%) [9]: 6%
Population Hoechst High Intensity Objects (%) [9]: 2%
Population Membrane Permeable-Phenotype (%) [9]: 9%
Population Mitochondria Different-Phenotype (%) [9]: 10%
Population Mitotic Cells (%) [9]: 54%
Population Normal (%) [9]: 97%
Population Pyknosed Nuclei (%) [9]: 17%
Population Tubulin-Different-Phenotype (%) [9]: 7%
Total Cell Count [9]: 130
Population Apoptotic (%) [10]: 50%
Population Fragmented Nuclei (%) [10]: 13%
Population Healthy Nuclei (%) [10]: 76%
Population Hoechst High Intensity Objects (%) [10]: 3%
Population Membrane Permeable-Phenotype (%) [10]: 17%
Population Mitochondria Different-Phenotype (%) [10]: 24%
Population Mitotic Cells (%) [10]: 50%
Population Normal (%) [10]: 96%
Population Pyknosed Nuclei (%) [10]: 10%
Population Tubulin-Different-Phenotype (%) [10]: 22%
Total Cell Count [10]: 90
Population Apoptotic (%) [11]: 82%
Population Fragmented Nuclei (%) [11]: 35%
Population Healthy Nuclei (%) [11]: 12%
Population Hoechst High Intensity Objects (%) [11]: 15%
Population Membrane Permeable-Phenotype (%) [11]: 50%
Population Mitochondria Different-Phenotype (%) [11]: 90%
Population Mitotic Cells (%) [11]: 17%
Population Normal (%) [11]: 84%
Population Pyknosed Nuclei (%) [11]: 51%
Population Tubulin-Different-Phenotype (%) [11]: 100%
Total Cell Count [11]: 308
Population Apoptotic (%) [12]: 61%
Population Fragmented Nuclei (%) [12]: 19%
Population Healthy Nuclei (%) [12]: 23%
Population Hoechst High Intensity Objects (%) [12]: 17%
Population Membrane Permeable-Phenotype (%) [12]: 100%
Population Mitochondria Different-Phenotype (%) [12]: 100%
Population Mitotic Cells (%) [12]: 38%
Population Normal (%) [12]: 82%
Population Pyknosed Nuclei (%) [12]: 56%
Total Cell Count [12]: 141

CN(C)C(=O)/C(C#N)=C/c1ccc(-c2nc3cnc4[nH]ccc4c3n2C2CCCCC2)o1
Population Apoptotic (%) [1]: 60%
Population Fragmented Nuclei (%) [1]: 17%
Population Healthy Nuclei (%) [1]: 69%
Population Hoechst High Intensity Objects (%) [1]: 8%
Population Membrane Permeable-Phenotype (%) [1]: 5%
Population Mitochondria Different-Phenotype (%) [1]: 14%
Population Mitotic Cells (%) [1]: 40%
Population Normal (%) [1]: 91%
Population Pyknosed Nuclei (%) [1]: 13%
Population Tubulin-Different-Phenotype (%) [1]: 8%
Total Cell Count [1]: 122
Population Apoptotic (%) [2]: 57%
Population Fragmented Nuclei (%) [2]: 4%
Population Healthy Nuclei (%) [2]: 87%
Population Hoechst High Intensity Objects (%) [2]: 2%
Population Membrane Permeable-Phenotype (%) [2]: 2%
Population Mitochondria Different-Phenotype (%) [2]: 6%
Population Mitotic Cells (%) [2]: 42%
Population Normal (%) [2]: 97%
Population Pyknosed Nuclei (%) [2]: 7%
Population Tubulin-Different-Phenotype (%) [2]: 24%
Total Cell Count [2]: 75
Population Apoptotic (%) [3]: 19%
Population Fragmented Nuclei (%) [3]: 17%
Population Healthy Nuclei (%) [3]: 56%
Population Hoechst High Intensity Objects (%) [3]: 49%
Population Membrane Permeable-Phenotype (%) [3]: 12%
Population Mitochondria Different-Phenotype (%) [3]: 55%
Population Mitotic Cells (%) [3]: 80%
Population Normal (%) [3]: 50%
Population Pyknosed Nuclei (%) [3]: 25%
Population Tubulin-Different-Phenotype (%) [3]: 75%
Total Cell Count [3]: 167
Population Apoptotic (%) [4]: 18%
Population Fragmented Nuclei (%) [4]: 20%
Population Healthy Nuclei (%) [4]: 62%
Population Hoechst High Intensity Objects (%) [4]: 54%
Population Membrane Permeable-Phenotype (%) [4]: 13%
Population Mitochondria Different-Phenotype (%) [4]: 63%
Population Mitotic Cells (%) [4]: 81%
Population Normal (%) [4]: 45%
Population Pyknosed Nuclei (%) [4]: 17%
Population Tubulin-Different-Phenotype (%) [4]: 70%
Total Cell Count [4]: 91
Population Apoptotic (%) [5]: 75%
Population Fragmented Nuclei (%) [5]: 12%
Population Healthy Nuclei (%) [5]: 79%
Population Hoechst High Intensity Objects (%) [5]: 5%
Population Membrane Permeable-Phenotype (%) [5]: 4%
Population Mitochondria Different-Phenotype (%) [5]: 8%
Population Mitotic Cells (%) [5]: 25%
Population Normal (%) [5]: 94%
Population Pyknosed Nuclei (%) [5]: 8%
Population Tubulin-Different-Phenotype (%) [5]: 6%
Total Cell Count [5]: 133
Population Apoptotic (%) [6]: 54%
Population Fragmented Nuclei (%) [6]: 5%
Population Healthy Nuclei (%) [6]: 84%
Population Hoechst High Intensity Objects (%) [6]: 4%
Population Membrane Permeable-Phenotype (%) [6]: 2%
Population Mitochondria Different-Phenotype (%) [6]: 10%
Population Mitotic Cells (%) [6]: 45%
Population Normal (%) [6]: 95%
Population Pyknosed Nuclei (%) [6]: 9%
Population Tubulin-Different-Phenotype (%) [6]: 36%
Total Cell Count [6]: 81
Population Apoptotic (%) [7]: 34%
Population Fragmented Nuclei (%) [7]: 17%
Population Healthy Nuclei (%) [7]: 56%
Population Hoechst High Intensity Objects (%) [7]: 44%
Population Membrane Permeable-Phenotype (%) [7]: 15%
Population Mitochondria Different-Phenotype (%) [7]: 45%
Population Mitotic Cells (%) [7]: 65%
Population Normal (%) [7]: 55%
Population Pyknosed Nuclei (%) [7]: 25%
Population Tubulin-Different-Phenotype (%) [7]: 55%
Total Cell Count [7]: 196
Population Apoptotic (%) [8]: 44%
Population Fragmented Nuclei (%) [8]: 28%
Population Healthy Nuclei (%) [8]: 53%
Population Hoechst High Intensity Objects (%) [8]: 54%
Population Membrane Permeable-Phenotype (%) [8]: 12%
Population Mitochondria Different-Phenotype (%) [8]: 49%
Population Mitotic Cells (%) [8]: 55%
Population Normal (%) [8]: 45%
Population Pyknosed Nuclei (%) [8]: 17%
Population Tubulin-Different-Phenotype (%) [8]: 45%
Total Cell Count [8]: 125
Population Apoptotic (%) [9]: 55%
Population Fragmented Nuclei (%) [9]: 8%
Population Healthy Nuclei (%) [9]: 85%
Population Hoechst High Intensity Objects (%) [9]: 0%
Population Membrane Permeable-Phenotype (%) [9]: 3%
Population Mitochondria Different-Phenotype (%) [9]: 7%
Population Mitotic Cells (%) [9]: 44%
Population Normal (%) [9]: 99%
Population Pyknosed Nuclei (%) [9]: 6%
Population Tubulin-Different-Phenotype (%) [9]: 10%
Total Cell Count [9]: 179
Population Apoptotic (%) [10]: 30%
Population Fragmented Nuclei (%) [10]: 4%
Population Healthy Nuclei (%) [10]: 90%
Population Hoechst High Intensity Objects (%) [10]: 1%
Population Membrane Permeable-Phenotype (%) [10]: 1%
Population Mitochondria Different-Phenotype (%) [10]: 15%
Population Mitotic Cells (%) [10]: 70%
Population Normal (%) [10]: 98%
Population Pyknosed Nuclei (%) [10]: 5%
Population Tubulin-Different-Phenotype (%) [10]: 43%
Total Cell Count [10]: 104
Population Apoptotic (%) [11]: 39%
Population Fragmented Nuclei (%) [11]: 26%
Population Healthy Nuclei (%) [11]: 47%
Population Hoechst High Intensity Objects (%) [11]: 44%
Population Membrane Permeable-Phenotype (%) [11]: 23%
Population Mitochondria Different-Phenotype (%) [11]: 18%
Population Mitotic Cells (%) [11]: 60%
Population Normal (%) [11]: 55%
Population Pyknosed Nuclei (%) [11]: 25%
Population Tubulin-Different-Phenotype (%) [11]: 36%
Total Cell Count [11]: 279
Population Apoptotic (%) [12]: 63%
Population Fragmented Nuclei (%) [12]: 34%
Population Healthy Nuclei (%) [12]: 49%
Population Hoechst High Intensity Objects (%) [12]: 48%
Population Membrane Permeable-Phenotype (%) [12]: 27%
Population Mitochondria Different-Phenotype (%) [12]: 27%
Population Mitotic Cells (%) [12]: 36%
Population Normal (%) [12]: 51%
Population Pyknosed Nuclei (%) [12]: 16%
Population Tubulin-Different-Phenotype (%) [12]: 31%
Total Cell Count [12]: 172
